Screening results deposited in PubChem BioAssay by Johns Hopkins Ion Channel Center.
A selection: hits, their analogues and other compounds. The true share with any hit is near 3.8%.
Kir21 block: Kir2.1 (mouse) channel inhibition; P35561; HEK293-Kir2.1, FluxOR thallium flux fluorescence; stronger effect = lower value; B-score at 10 µM; 310,000 tested, 0.85% active; AID 1672;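 active = fluorescence ratio B-score at or below minus 3 SD of library scores, with starting-brightness B-score within 2 SD, cut at about -4.2 in these data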;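 also: channel flux triggered by added potassium and thallium sulfate stimulus; B-score of peak minus minimum fluorescence over baseline after thallium stimulus; more negative B-score means stronger Kir2.1 block with less thallium influx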
KCNK9 inh: blocks the human KCNK9 two-pore domain potassium channel; 310,000 tested, 1.2% active; B-score at 10 µM; HEK293 KCNK9, FluxOR thallium flux fluorescence; stronger effect = lower value; AID 488922; Q9NPC2;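 active = ratio B-score over 3 SD below the library mean, with starting fluorescence within 5 SD of its mean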;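 also: negative B-score means less thallium flux so channel inhibition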
KCNK3 block: human KCNK3 channel inhibition, primary screen; 340,000 tested, 0.84% active; AID 602410; B-score at 10 µM; CHO-KCNK3 thallium flux, FluxOR fluorescence; stronger effect = lower value;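 active = B-score under library mean minus 4 SD, starting fluorescence ratio at most library mean plus 5 SD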;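 also: more negative B-score means stronger inhibition of thallium flux through KCNK3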
KCNQ1 inh: inhibitors of human KCNQ1 potassium channel; AID 2642; 310,000 tested, 1.3% active; B-score at 10 µM; CHO-K1 KCNQ1, FluxOR thallium flux fluorescence; stronger effect = higher value;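 active = compounds whose thallium flux B-score, printed positive for inhibition, exceeds three library SD while starting fluorescence stays within three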;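 also: channel opened by potassium depolarization with thallium stimulus after 20 min compound exposure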
KCNQ1 pot: potentiates or activates the human KCNQ1 potassium channel; CHO-K1 KCNQ1, thallium flux FluxOR fluorescence; stronger effect = higher value; B-score at 10 µM; 310,000 tested, 0.35% active; AID 2648;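 active = fluorescence ratio B-score, a plate-corrected score, at least three library SD, with initial intensity B-score within 5 SD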
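Doses: Single concentration per compound, DMSO matched to controls | Test system: KCNQ1-transfected CHO-K1 cells | Timing: 90 min dye loading and 20 min compound exposure, both at room temperature | Measured by: Kinetic FluxOR thallium fluorescence, 10-s 1-Hz baseline, 110-s post-stimulus read | Medium: Assay buffer with matched DMSO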
hERG protect: hERG (human) protection from proarrhythmic block | AID 1511 | Q12809 | 310,000 tested, 0.51% active | CHO-hERG, FluxOR thallium flux, dofetilide IC70 present | activation (rescue from dofetilide block), less the hit threshold, % at 10 µM;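 active = activation above the mean of controls blocked by dofetilide plus 5 SD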;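 also: thallium influx through hERG after potassium depolarization seen as dye fluorescence rise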
An asterisk follows results filed as active; i = inactive; . = no result shown.

SMILES	Kir21 block	KCNK9 inh	KCNK3 block	KCNQ1 inh	KCNQ1 pot	hERG protect
O=C(Nc1ccccc1Cc1ccccc1)c1ccccc1NS(=O)(=O)c1ccc(Cl)s1	-0.09	i	i	8*	i	-15
CCOC(=O)c1ccc(NC(=S)Nc2ccccc2)cc1	1.1	i	i	i	i	-14
COc1ccc(N/C=C(\C#N)c2nc3ccccc3n2C)c(OC)c1	1.2	-7*	i	i	i	-14
CCOC(=O)c1[nH]c(C=O)c(C(=O)OCC)c1C	0.89	i	i	i	13*	4.9*
c1ccc(COc2ccc(OCCCCN3CCCCC3)cc2)cc1	-4.7*	i	i	i	i	-14
COc1ccc(/C=C(/C(=O)c2cccs2)N2C=CC=CC2=C(C#N)C#N)cc1	-3.6	i	i	11*	i	-29
Cc1ccc(NC(=O)CSc2nc3ccccc3c(=O)[nH]2)cc1[N+](=O)[O-]	.	.	i	.	.	.
Cc1ccccc1N1CCN(Cc2c[nH]c3ccccc23)CC1	-5.5*	i	i	6*	i	-15
O=C(NCC(c1cccs1)N1CCOCC1)c1ccccc1NS(=O)(=O)c1ccc(Cl)c([N+](=O)[O-])c1 (centres undefined)	0.5	i	i	13*	i	-13
Cc1cccc(N(CC(=O)NC(C)C)C(=O)c2ccc(N3CCCC3)nc2)c1	-0.03	i	i	i	i	-9
Cc1nc(N)nc(N)c1CCCc1ccc(Cl)c(Cl)c1	-7.8*	i	i	i	i	-14
O=[N+]([O-])c1ccc(C2=NN(c3ccccc3)C(c3ccco3)C2)cc1 (centres undefined)	-12	i	i	8*	i	-31
COc1ccc(C(=O)NCc2nnc(SCC(=O)Nc3cccc(F)c3)o2)cc1	0.27	i	i	i	i	-8
CC(=O)N1CCN(c2ccccc2NC(=O)COc2cc(C)ccc2C(C)C)CC1	-3.2	i	i	6*	i	-24
Cc1ccc(S(=O)(=O)N(CC(=O)N2CCc3ccccc3C2)c2ccc(Cl)c(Cl)c2)cc1	0.64	i	i	i	i	-7
COc1ccc(CN2[C@@H](CC(=O)O)c3ccccc3S2(=O)=O)cc1	0.04	i	i	i	i	6.7*
O=C(NC(=S)N1CCN(Cc2ccc3c(c2)OCO3)CC1)c1ccc(Cl)cc1	0.86	i	i	i	11*	24*
CN(C)C(=O)c1cc(Cl)ccc1Sc1cc(Cl)ccc1Cl	-5.4*	i	i	i	i	-18
CC(=O)c1cccc(NC(=O)CN2CCc3cc4c(cc3C2)OCCCO4)c1	-0.11	i	i	i	i	-13
CCN(C(=O)CSc1nnc(SC(C)C)s1)C1CCS(=O)(=O)C1 (centres undefined)	.	.	i	.	.	.
CC(Oc1ccc(F)cc1)C(=O)Nc1cc(S(=O)(=O)N2CCCCC2)ccc1N1CCOCC1 (centres undefined)	1.4	i	i	i	i	-10
CCN1CCc2c(sc(NC(=O)c3ccc(S(=O)(=O)N(C)CC4CCCO4)cc3)c2C(N)=O)C1 (centres undefined)	-0.34	i	i	i	i	-10
CCOC(=O)N1CCN(S(=O)(=O)c2c(C)nc3scc(C)n3c2=O)CC1	1.3	i	i	i	i	-8
CN(C(=O)c1cccc(NC(=O)Cc2ccc(NC(=O)C3CCN(C(=O)C4CC4)CC3)cc2)c1)C1CCC1	.	.	i	.	.	.
Cc1ccccc1NS(=O)(=O)c1cc(C(=O)N2CCCC2)ccc1Cl	-0.76	i	i	i	i	-7
SMILES	Kir21 block	KCNK9 inh	KCNK3 block	KCNQ1 inh	KCNQ1 pot	hERG protect
C[C@H](NC(=O)c1ccccc1Cl)C(=O)Nc1ccccc1F	0	i	i	i	i	-5
COc1ccc(/C=C2/C(=O)ON=C2C)cc1Cl	0.34	i	i	i	i	-1
O=S(=O)(/N=C(/Nc1ccc(Cl)cc1Cl)c1ccccc1)c1cccs1	0.65	i	i	i	i	-26
COc1cc(CNCCc2c[nH]c3ccccc23)ccc1OCc1ccccc1F	-8.2*	i	i	i	i	-27
CCOC(=O)c1ccccc1NC(=O)CN(c1ccccc1C)S(C)(=O)=O	-2	i	i	i	i	-4
O=[N+]([O-])c1cc(/C=N/O)ccc1Oc1ccccc1Cl	-3.8	i	i	i	i	-15
NC1=NC2(CCC(c3ccccc3)CC2)n2c(nc3ccccc32)N1 (centres undefined)	0.69	-7.9*	i	i	i	-9
CCOC(=O)c1ccc(N=c2sc(C(=O)OC)cc(=O)n2-c2ccc(C(=O)OCC)cc2)cc1	0.04	i	i	6*	i	-10
CC(C)CCn1c(=O)c2ccccc2c2ccccc2c1=O	0	i	i	6*	i	-9
O=c1[nH]c(-c2cccnc2)nc2sc(-c3ccccc3)cc12	-0.56	i	i	i	i	6.9*
Cn1nc(-c2ccc(Cl)cc2)c2cc(C(=O)N3CCCC3)sc21	-1.3	i	i	i	i	-4
COCCNCC1C(Oc2ccc(Cl)cc2)C(=O)N1c1ccccc1C (centres undefined)	0.53	i	i	i	i	-6
CSc1ccc(OC2CCN(Cc3ccccc3)CC2)cc1	-20*	i	i	i	i	-17
CC1CC(C)C(=O)C(C(CC2CC(=O)NC(=O)C2)OC(=O)CC(=O)c2ccccc2)C1 (centres undefined)	.	.	i	.	.	.
CCN(CC)C(=O)CSc1nc2ccccc2c(=O)n1CC	0.52	i	i	i	i	-10
CCCSc1nc(N)nc(-c2cccs2)c1C#N	-0.28	-6.9*	i	i	i	-11
COc1ccc2cc(C(=O)N3CCCC(Nc4ccc(F)cc4)C3)n(C)c2c1 (centres undefined)	-4.9*	i	i	i	i	-9
CCc1ccc(NC(=O)C(=O)N/N=C(\C)CC(=O)NCc2ccc(Cl)cc2)cc1	-0.23	i	i	i	i	-10
CC(C)NCCCOc1ccc(C(C)(C)c2ccccc2)cc1	-2.4	i	i	i	i	1
CCn1cc(C(=O)NCCCN2CCCC(C)C2)c(=O)c2cc(S(=O)(=O)N3CCOCC3)ccc21 (centres undefined)	-0.18	i	i	i	i	-10
Cc1ccc(C)c2nc3sc(C(=O)N4CCOCC4)c(N)c3cc12	-1.7	i	i	i	i	-16
CCC(C)C(NC(=O)c1ccccc1NC(=O)c1ccc(OC)cc1)C(=O)NCc1ccco1 (centres undefined)	0.07	i	i	7*	i	-13
O=C1c2cccc3c(N4CCCCC4)ccc(c23)C(=O)N1c1ccccn1	-0.67	-7.6*	i	8*	i	-20
CCc1c(C)sc(NC(=O)c2ccco2)c1C#N	1.1	i	i	i	i	-6
